Results on one compound are retold here after ChEMBL document CHEMBL4130442, “Design, synthesis and structure-activity relationship studies of a focused library of pyrimidine moiety with anti-proliferative and anti-metastasis activities in triple negative breast cancer” (Eur J Med Chem, 2017).

Data set [1] concerns the target T1, Platelet-derived growth factor receptor beta (Homo sapiens, UniProt P09619). The experiment in a line: Inhibition of PDGFRbeta in human MDA-MB-231 cells assessed as C-Raf Ser259 phosphorylation level at 5 uM incubated for 24 hrs in presence of PDGFRbeta siRNA by Western blot relative to untreated control. Format: cell-based.
For data set [2], the system named is MDA-MB-231. The data set is described as follows: Induction of autophagy in human MDA-MB-231 cells assessed as change in Beclin-1 protein level at 2.5 uM incubated for 24 hrs in presence of PDGFRbeta siRNA by Western blot method relative to untreated control. Format: functional. In outline:
(§1)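 MDA-MB-231 cells were exposed for 24 h. Adherent and floating cells were pooled and lysed for 1 h at 4 °C in 50 mM Hepes pH 7.4 with 1% Triton X-100, orthovanadate, NaF, EDTA, PMSF, aprotinin and leupeptin. After 12,000 rpm clearing, equal protein was run on 10-15% SDS-PAGE and blotted to PVDF. Detection used HRP-ECL, with β-actin as loading control and densitometric quantification.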

Data set [3] has as its target T1, Platelet-derived growth factor receptor beta. The data set is described as follows: Inhibition of PDGFRbeta (unknown origin) using ATP and enzyme substrate by kinase-glo Plus luminescence kinase assay. A general note: Kinase-Glo measures the ATP left after a reaction by luminescence.
Data set [4] shares this target. The experiment in a line: Inhibition of PDGFRbeta in human MDA-MB-231 cells assessed as mTOR Ser2448 phosphorylation level at 2.5 uM incubated for 24 hrs by Western blot relative to untreated control. Format: cell-based. The essentials:
(§2)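 Cells were treated 24 h at several concentrations. Pooled adherent and floating cells were lysed in Hepes 50 mM pH 7.4 / 1% Triton X-100 buffer with vanadate, NaF, EDTA, PMSF, aprotinin and leupeptin. Equal protein was run on 10-15% SDS-PAGE and blotted to PVDF. PDGFR-β-AKT-ULK1 pathway phospho-proteins were probed and detected by ECL, with β-actin as loading control.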

Data set [5] has the same target. The experiment in a line: Inhibition of PDGFRbeta in human MDA-MB-231 cells assessed as C-Raf Ser259 phosphorylation level at 10 uM incubated for 24 hrs in presence of PDGFRbeta siRNA by Western blot relative to untreated control. Format: cell-based. For orientation: In western blotting, separated proteins are transferred to a membrane and probed.
The test system of data set [6] is MDA-MB-231. The data set is described as follows: Effect on total Ras protein level in human MDA-MB-231 cells at 5 uM incubated for 24 hrs by Western blot relative to untreated control. The note with it: mda-mb-231, 24 h.
Data set [7] concerns MDA-MB-231. The experiment in a line: Effect on total Akt protein level in human MDA-MB-231 cells at 2.5 uM incubated for 24 hrs in absence of PDGFRbeta siRNA by Western blot relative to untreated control. Format: ADME, cell-based. The note with it: mda-mb-231, 24 h. The essentials:
as §1

In data set [8] the target is T1, Platelet-derived growth factor receptor beta. The experiment in a line: Inhibition of PDGFRbeta in human MDA-MB-231 cells assessed as Akt Thr305 phosphorylation level at 2.5 uM incubated for 24 hrs by Western blot relative to untreated control. Format: cell-based. In outline:
as §2

Data set [9] relates to MDA-MB-231. The data set is described as follows: Effect on total PDGFRbeta protein level in human MDA-MB-231 cells at 2.5 uM incubated for 24 hrs by Western blot relative to untreated control. Format: ADME, cell-based. The note with it: mda-mb-231, 24 h. The essentials:
as §1

For data set [10], the target named is Dual specificity mitogen-activated protein kinase kinase; MEK1/2 (Homo sapiens) (UniProt P36507+Q02750). The experiment in a line: Inhibition of MEK1/2 in human MDA-MB-231 cells assessed as MEK1/2 Ser217/221 phosphorylation level at 10 uM incubated for 24 hrs in presence of PDGFRbeta siRNA by Western blot relative to untreated control. Format: cell-based.
Data set [11] relates to MDA-MB-231. The experiment in a line: Induction of autophagy in human MDA-MB-231 cells assessed as change in LC3-2 protein level at 2.5 uM incubated for 24 hrs in presence of control siRNA by Western blot method relative to untreated control. Format: functional. The essentials: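 Before treatment, MDA-MB-231 cells were transfected with control or PDGFR-β siRNA, then exposed to 2.5 μM compound for 24 h. Lysates of pooled adherent and floating cells were immunoblotted (10-15% SDS-PAGE, PVDF, ECL) for PDGFR-β-AKT-ULK1 autophagy signalling markers, with β-actin as loading control.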

The target in data set [12] is T2, Mitogen-activated protein kinase; ERK1/ERK2 (Homo sapiens) (UniProt P27361+P28482). The experiment in a line: Inhibition of ERK1/2 in human MDA-MB-231 cells assessed as ERK1/2 Thr202/Tyr204 phosphorylation level at 10 uM incubated for 24 hrs in presence of PDGFRbeta siRNA by Western blot relative to untreated control. Format: cell-based.
Data set [13] relates to MDA-MB-231. The data set is described as follows: Induction of autophagy in human MDA-MB-231 cells assessed as change in p62 protein level at 5 uM incubated for 24 hrs by Western blot method relative to untreated control. Format: functional. The essentials: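 Cells grown in DMEM with 10% FBS under 5% CO2 and treated 24 h across a range of concentrations. Adherent and floating cells were pooled and lysed in Hepes 50 mM pH 7.4 / 1% Triton X-100 buffer with phosphatase and protease inhibitors, 4 °C for 1 h. Equal protein was run on 10-15% SDS-PAGE, blotted to PVDF, probed with Beclin-1, p62 and LC3 antibodies and detected by ECL.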

The target of data set [14] is T1, Platelet-derived growth factor receptor beta. The data set is described as follows: Inhibition of PDGFRbeta in human MDA-MB-231 cells assessed as mTOR Ser2448 phosphorylation level at 5 uM incubated for 24 hrs by Western blot relative to untreated control. Format: cell-based. The essentials:
as §2

Data set [15] shares this target. The data set is described as follows: Inhibition of PDGFRbeta in human MDA-MB-231 cells assessed as Akt Ser473 phosphorylation level at 2.5 uM incubated for 24 hrs in absence of PDGFRbeta siRNA by Western blot relative to untreated control. Format: cell-based. The essentials: (§3)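 Cells were transfected with control or PDGFR-β siRNA, then treated with 2.5 μM compound for 24 h. PDGFR-β-AKT-ULK1 pathway phospho-proteins were assessed by western blot: lysis in Hepes pH 7.4 / Triton buffer, 10-15% SDS-PAGE, PVDF, ECL detection, β-actin as loading control.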

The test system of data set [16] is MDA-MB-231. The data set is described as follows: Effect on total c-Raf protein level in human MDA-MB-231 cells at 10 uM incubated for 24 hrs in presence of PDGFRbeta siRNA by Western blot relative to untreated control. Format: cell-based. As to conditions: mda-mb-231, 24 h.
In data set [17] the target is T1, Platelet-derived growth factor receptor beta. The data set is described as follows: Inhibition of PDGFRbeta in human MDA-MB-231 cells assessed as Akt Thr305 phosphorylation level at 5 uM incubated for 24 hrs by Western blot relative to untreated control. Format: cell-based. The essentials: as §2
Data set [18] relates to MDA-MB-231. The data set is described as follows: Induction of apoptosis in human MDA-MB-231 cells assessed as change in cleaved caspase-3 protein level at 5 uM incubated for 24 hrs by Western blot method relative to untreated control. Format: functional. In outline:
as §1

Data set [19] has as its system MDA-MB-231. The data set is described as follows: Effect on total ERK1/2 protein level in human MDA-MB-231 cells at 2.5 uM incubated for 24 hrs in presence of PDGFRbeta siRNA by Western blot relative to untreated control. The note with it: mda-mb-231, 24 h. Format: cell-based.
The test system of data set [20] is MDA-MB-231. The data set is described as follows: Effect on total ULK1 protein level in human MDA-MB-231 cells at 2.5 uM incubated for 24 hrs by Western blot relative to untreated control. As to conditions: mda-mb-231, 24 h. Format: ADME, cell-based. In outline: as §1
The target in data set [21] is T1, Platelet-derived growth factor receptor beta. The data set is described as follows: Inhibition of PDGFRbeta in human MDA-MB-231 cells assessed as mTOR Ser2448 phosphorylation level at 2.5 uM incubated for 24 hrs in presence of PDGFRbeta siRNA by Western blot relative to untreated control. Format: cell-based. In outline: as §3
Data set [22] has as its target T2, Mitogen-activated protein kinase; ERK1/ERK2 (Homo sapiens). The data set is described as follows: Inhibition of ERK1/2 in human MDA-MB-231 cells assessed as ERK1/2 Thr202/Tyr204 phosphorylation level at 5 uM incubated for 24 hrs in presence of PDGFRbeta siRNA by Western blot relative to untreated control. Format: cell-based.

Molecules are shown by their SMILES.

T1 sequence (P09619 whole entry): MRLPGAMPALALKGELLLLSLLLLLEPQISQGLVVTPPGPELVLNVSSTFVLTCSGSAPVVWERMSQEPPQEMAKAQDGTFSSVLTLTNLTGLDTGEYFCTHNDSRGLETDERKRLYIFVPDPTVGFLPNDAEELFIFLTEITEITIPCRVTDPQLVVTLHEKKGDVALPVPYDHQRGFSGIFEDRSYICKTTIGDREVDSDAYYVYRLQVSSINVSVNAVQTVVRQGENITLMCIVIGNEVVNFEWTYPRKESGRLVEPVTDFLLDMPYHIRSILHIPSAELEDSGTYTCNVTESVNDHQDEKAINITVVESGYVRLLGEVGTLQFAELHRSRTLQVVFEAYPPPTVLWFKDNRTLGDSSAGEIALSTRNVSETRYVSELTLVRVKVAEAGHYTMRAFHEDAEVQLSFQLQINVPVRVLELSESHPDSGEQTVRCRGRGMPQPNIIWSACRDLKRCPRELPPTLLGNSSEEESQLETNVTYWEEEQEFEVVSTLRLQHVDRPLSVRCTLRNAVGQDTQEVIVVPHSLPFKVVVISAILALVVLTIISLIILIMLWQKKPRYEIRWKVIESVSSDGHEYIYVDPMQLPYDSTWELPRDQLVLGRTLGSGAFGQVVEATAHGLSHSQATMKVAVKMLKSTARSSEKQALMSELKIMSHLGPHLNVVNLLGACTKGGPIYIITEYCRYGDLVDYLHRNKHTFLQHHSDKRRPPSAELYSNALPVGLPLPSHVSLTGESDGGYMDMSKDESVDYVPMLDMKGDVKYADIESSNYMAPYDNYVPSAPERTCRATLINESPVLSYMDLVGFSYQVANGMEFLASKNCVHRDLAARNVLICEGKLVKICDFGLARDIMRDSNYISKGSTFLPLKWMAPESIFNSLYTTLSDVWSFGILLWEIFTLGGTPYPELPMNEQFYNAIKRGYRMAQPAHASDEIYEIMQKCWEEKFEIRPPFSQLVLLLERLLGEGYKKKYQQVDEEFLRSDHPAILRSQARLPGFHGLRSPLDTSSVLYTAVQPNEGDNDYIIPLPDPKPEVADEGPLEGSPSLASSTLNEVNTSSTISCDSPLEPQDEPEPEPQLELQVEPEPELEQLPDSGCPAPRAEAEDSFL
T2 sequence (P27361 whole entry, looked up): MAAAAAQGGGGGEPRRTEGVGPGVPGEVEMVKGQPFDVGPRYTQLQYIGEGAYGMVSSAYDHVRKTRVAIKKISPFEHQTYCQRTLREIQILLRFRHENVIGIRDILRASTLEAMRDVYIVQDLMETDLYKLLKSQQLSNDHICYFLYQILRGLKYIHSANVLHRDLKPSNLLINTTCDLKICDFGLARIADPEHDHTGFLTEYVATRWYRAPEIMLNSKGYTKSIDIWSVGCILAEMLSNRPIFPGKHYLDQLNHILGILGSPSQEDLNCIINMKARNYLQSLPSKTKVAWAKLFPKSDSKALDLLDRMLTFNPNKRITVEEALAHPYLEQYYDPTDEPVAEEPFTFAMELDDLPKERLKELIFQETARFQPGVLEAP
T2 sequence (P28482 whole entry, looked up): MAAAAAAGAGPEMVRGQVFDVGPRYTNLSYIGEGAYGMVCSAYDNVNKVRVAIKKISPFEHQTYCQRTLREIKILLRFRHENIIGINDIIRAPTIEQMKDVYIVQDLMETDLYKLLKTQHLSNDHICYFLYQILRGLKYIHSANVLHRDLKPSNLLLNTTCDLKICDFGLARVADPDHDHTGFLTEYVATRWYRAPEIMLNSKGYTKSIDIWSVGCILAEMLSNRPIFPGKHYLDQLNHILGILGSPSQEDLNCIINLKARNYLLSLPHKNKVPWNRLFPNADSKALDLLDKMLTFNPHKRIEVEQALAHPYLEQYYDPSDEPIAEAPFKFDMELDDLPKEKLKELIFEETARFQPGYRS
Dual specificity mitogen-activated protein kinase kinase; MEK1/2 (Homo sapiens), sequence (P36507 whole entry, looked up): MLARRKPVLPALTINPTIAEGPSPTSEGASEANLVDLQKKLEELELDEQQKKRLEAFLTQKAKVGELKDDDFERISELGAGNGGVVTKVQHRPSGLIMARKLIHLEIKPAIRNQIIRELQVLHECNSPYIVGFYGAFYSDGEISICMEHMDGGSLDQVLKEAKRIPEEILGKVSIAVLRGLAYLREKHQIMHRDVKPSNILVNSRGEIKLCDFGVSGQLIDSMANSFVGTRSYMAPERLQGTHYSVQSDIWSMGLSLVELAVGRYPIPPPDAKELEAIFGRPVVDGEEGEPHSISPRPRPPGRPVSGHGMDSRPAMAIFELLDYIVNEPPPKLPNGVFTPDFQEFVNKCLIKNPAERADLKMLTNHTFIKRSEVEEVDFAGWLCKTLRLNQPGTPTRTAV
Dual specificity mitogen-activated protein kinase kinase; MEK1/2 (Homo sapiens), sequence (Q02750 whole entry, looked up): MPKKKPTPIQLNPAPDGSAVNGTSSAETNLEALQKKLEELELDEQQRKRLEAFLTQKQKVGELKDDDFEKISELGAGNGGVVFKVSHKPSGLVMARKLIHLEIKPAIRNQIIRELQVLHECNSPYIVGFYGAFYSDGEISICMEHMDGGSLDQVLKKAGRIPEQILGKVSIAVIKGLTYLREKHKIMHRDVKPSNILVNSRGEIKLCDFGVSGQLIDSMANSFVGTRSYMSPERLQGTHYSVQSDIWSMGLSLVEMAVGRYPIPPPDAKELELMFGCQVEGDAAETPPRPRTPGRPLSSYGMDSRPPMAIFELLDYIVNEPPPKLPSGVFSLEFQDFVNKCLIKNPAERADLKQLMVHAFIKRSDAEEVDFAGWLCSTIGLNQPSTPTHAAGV

With `COc1cccc(Nc2cc(N3CCN(C(=O)Nc4ccc(C(F)(F)F)cc4)CC3)ncn2)c1`, the fold change (FC) in data set [1] was 1.06; in data set [2], 4.18; in data set [4] it was 0.74; in data set [5], 0.95; in [6], 1.35; in [7], 0.62. In addition, the fold change (FC) in data set [8] is 0.95; in data set [9], 1.8; in data set [10] it was 1.01; in [11], 2.34; in data set [12], 2.38; in data set [13], 0.43. Besides, the fold change (FC) came to 0.23 in data set [14]; 0.48 in data set [15]; 1.23 in data set [16]; 0.75 in data set [17]; 0.88 in data set [18]; 1.08 in [19]. In addition, the “fold change (FC)” value turned out to be 0.89 in data set [20], 0.16 in [21] and 1.86 in [22]. In addition, the IC50 in data set [3] is 7.8 µM.

The IC50 is the point on the concentration scale where inhibition reaches its midpoint.
